Assay results as given in PubChem BioAssay AID720543 (The Scripps Research Institute Molecular Screening Center, 2013).
Hit rate of the full screen: of about 370,000 compounds, about 2,000 (0.54%) were called active.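 Rule for the calls: active = inhibition exceeding the mean over every tested compound plus 3 SD (cut at about 30% in these data); inactive = the rest.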 Shown is part of a subset that was picked to be rich in actives.

Each compound was assayed against (Lyso)-N-acylphosphatidylethanolamine lipase (Mus musculus) (UniProt Q8VD66) (assay: mouse ABHD4 hydrolase activity blockers – biochemical, fluorescence polarization, primary screen (AID 720543;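 note: 0% = plate median of compound wells and 100% = S159A mutant with DMSO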)). Details: purified mABHD4, FP-Rh probe fluorescence polarization; at 8.92 µM; stronger effect = higher value.
Chain of (Lyso)-N-acylphosphatidylethanolamine lipase (Mus musculus) (Q8VD66 whole entry, looked up): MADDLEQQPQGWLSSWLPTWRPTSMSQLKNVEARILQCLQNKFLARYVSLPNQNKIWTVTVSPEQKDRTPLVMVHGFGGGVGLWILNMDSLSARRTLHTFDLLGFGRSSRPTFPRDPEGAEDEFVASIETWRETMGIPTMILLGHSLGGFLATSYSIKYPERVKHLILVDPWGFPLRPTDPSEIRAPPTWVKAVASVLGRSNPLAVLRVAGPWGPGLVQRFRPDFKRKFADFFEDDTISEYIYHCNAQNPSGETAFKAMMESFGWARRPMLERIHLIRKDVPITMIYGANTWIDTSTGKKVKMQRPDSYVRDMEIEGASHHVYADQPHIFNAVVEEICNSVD
Method in brief: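 Assay system: wild-type mouse ABHD4 protein; compound: single nominal dose of 8.92 µM, 0.89% DMSO final; schedule: 45 min + 60 min at 25 °C; measured by: FP readout, ex 525 nm / em 598 nm; evaluation: % inhibition of FP-Rh probe binding versus controls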

Structure (SMILES) | inhibition
CCn1c(/C=C/Nc2ccccc2)[n+](CC)c2ccc(C(=O)OCC(F)(F)F)cc21 | -4.64% (inactive)
CN1CCN(C(=O)c2cnn(-c3ccccc3)c2NC(=O)c2ccc([N+](=O)[O-])cc2)CC1 | -2.86% (inactive)
Cc1cc2nc3c(=O)n(Cc4ccccc4)c(=O)[nH]c3nc2cc1N | 56.4% (active)
O=C(NCc1ccco1)C1CCCN(S(=O)(=O)c2cccc3nonc23)C1 (stereo not drawn) | 5.79% (inactive)
O=C(N/N=C/c1cccc([N+](=O)[O-])c1)C1CC(=O)N(c2ccc(Br)cc2)C1 (stereo not drawn) | -2.95% (inactive)
COCCCNC(=O)C[C@H]1C[C@@]2(C(=O)OC)C(=C[C@H](C(C)(C)C)O[C@@H]2C)N(Cc2ccc3c(c2)OCO3)C1=O | 1.21% (inactive)
CC(C)(C)OC(=O)NCCc1ccccc1/C=C/S(=O)(=O)NCc1ccc(F)cc1 | 14.8% (inactive)
Oc1ccc(CNc2ccccc2O)cc1 | 37.8% (active)
C[C@@H](NC(=O)c1ccccc1OCC(=O)Nc1ccc(I)cc1)C(=O)N(C)Cc1ccccc1 | -28.4% (inactive)
COC(=O)[C@]12C[C@H](CC(=O)NCCCCc3ccccc3)C(=O)N(Cc3ccc4c(c3)OCO4)C1=C[C@H](C(C)(C)C)O[C@@H]2C | 0.01% (inactive)
Cc1noc(C)c1C(=O)N(CC(=O)NC1CCCC1)Cc1ccccc1F | 8.87% (inactive)
Cc1cc(C)c2nc3nc(C)cc(C)c3c(N)c2c1 | -1.05% (inactive)
COc1ccc(Cc2nc3ccc(C(=O)N4CCC(N(C)C)C4)cc3o2)cc1 (stereo not drawn) | -2.59% (inactive)
O=C(NCCCc1ccccc1)[C@H](Cc1ccccc1)NC1(C(=O)NCCc2c[nH]c3ccccc23)CCC1 | -14.2% (inactive)
Cc1ccccc1N1CCN(Cc2nc(Cc3ccccc3F)no2)CC1 | -7.9% (inactive)
CCN(C(=O)Nc1cccc2ccccc12)c1ccccc1 | 18.5% (inactive)
COC(=O)c1ccccc1-n1cc(COC(=O)NCCc2ccccc2)nn1 | 4.86% (inactive)
COCCNC(=O)Nc1ccc2nc(-c3ccco3)c(-c3ccco3)nc2c1 | 50.8% (active)
COC(=O)C1=C(C(=O)OC)C2C=C(C(C)C)C1C(=O)C2(C)O (stereo not drawn) | -1.36% (inactive)
COc1ccc(-n2c(SCC(=O)NC3CCCC3)nnc2-c2ccncc2)cc1 | 3.8% (inactive)
O=C(CN(Cc1ccc(Br)cc1)S(=O)(=O)c1ccccc1)NCc1ccncc1 | -0.4% (inactive)
Cc1ccc(S(=O)(=O)N(C)C)cc1NC(=O)c1n[nH]c(=O)c2ccccc12 | -9.11% (inactive)
CCC(CO)Oc1cc(NC(=O)c2cccc(F)c2)c2ncn(C(C)C)c2c1 (stereo not drawn) | 44.4% (active)
CC(=O)Nc1ccc(S(=O)(=O)NC(C)C(=O)OCC(=O)NC2CCCC2)cc1 (stereo not drawn) | -2.25% (inactive)
Cc1ccccc1CS(=O)(=O)Cc1ccc(C(=O)Nc2ccc(Cl)cc2)o1 | 1.54% (inactive)
COc1ccc(Cn2ccc3ccc(-c4ccc5ccn(Cc6ccccc6C)c5c4)cc32)cc1 | 7.66% (inactive)
COCCOC(=O)c1sc(=S)n(CCOC)c1N | 52.1% (active)

Structure (SMILES) | inhibition
Cc1ccc(S(=O)(=O)N(C)C)cc1NC(=O)COC(=O)C1COc2ccccc2O1 (stereo not drawn) | -2.17% (inactive)
CC1(C)OC(=O)C(=CNC(CO)C(=O)O)C(=O)O1 (stereo not drawn) | 5.15% (inactive)
Cc1ccc(S/C(=N\S(=O)(=O)c2ccc(Cl)cc2)c2ccccc2)cc1 | 7.36% (inactive)
Oc1ccc(N2CCN(C(=S)NCc3ccccc3)CC2)cc1 | 14.8% (inactive)
COC(=O)C[C@@H]1CC[C@H]2[C@@H](COc3ccc(NS(=O)(=O)CC(F)(F)F)cc3C(=O)N2C)O1 | 10.4% (inactive)
Cc1cc(NS(=O)(=O)c2ccc(NC(=O)CSc3nnc(-c4ccc(C(C)(C)C)cc4)n3Cc3ccco3)cc2)nc(C)n1 | -7.09% (inactive)
O=[N+]([O-])c1cc(S(=O)(=O)Nc2cccc(Cl)c2)ccc1N=Nc1c(O)[nH]c2ccccc12 | 7.74% (inactive)
CC1(C)OC(=O)C2=C(C[C@@H](C3CC3)O[C@H]2CCc2cccc(Cl)c2)O1 | -7.3% (inactive)
CCCCC(=O)N[C@@H]1CC[C@@]23CCCN2C(=O)CCC[C@H]3[C@H]1C | 3.19% (inactive)
Cc1ccc(F)cc1NC(=O)c1cccc(N(C)C)c1 | -2.26% (inactive)
CCCC1CCC2(CCCN2CCOC(=O)NCc2ccccc2)CC1 (stereo not drawn) | -7.41% (inactive)
Nc1[nH]c(C(=O)c2ccccc2)c(-c2ccc(Cl)cc2Cl)c1C(=O)c1ccccc1 | -1.34% (inactive)
COc1cccc2c1C(=O)c1c(O)c3c(c(O)c1C2=O)CC(O)(C(C)=NNC(=O)c1ccc(Cl)c(Cl)c1)CC3OC1CC(N)C(O)C(C)O1 (stereo not drawn) | 67.4% (active)
O=C(NCc1cccs1)C1CCCN(S(=O)(=O)c2ccc([N+](=O)[O-])cc2)C1 (stereo not drawn) | 4.68% (inactive)
Clc1ccccc1CSc1nnc(-c2ccco2)c(-c2ccco2)n1 | 38.9% (active)
c1coc(CCNc2ncnc3ccc(-c4ccc5c(c4)OCO5)cc23)c1 | -22.8% (inactive)
CC[C@@H]1Cc2cc(O)ccc2C2=C1c1ccc(O)cc1C[C@H]2CC | 35.5% (active)
O=C1CCC([N+](=O)[O-])C(c2ccccc2Br)N1 (stereo not drawn) | -0.46% (inactive)
CCN(CC(=O)NCc1cccs1)C(=O)c1cccc(S(=O)(=O)Nc2ccccc2OC)c1 | -5.42% (inactive)
COc1cccc(/C=N/Nc2ccc(S(=O)(=O)Nc3ccccc3C(=O)O)cc2[N+](=O)[O-])c1O | 70.3% (active)
CN1C(=O)c2cccc3c(N)ccc(c23)C1=O | 32.9% (active)
Fc1ccc2nc(COCc3nc4ccc(F)cc4[nH]3)[nH]c2c1 | -7.17% (inactive)
O=c1cnnc(Nc2ccccc2)[nH]1 | 4.6% (inactive)
O=C(/C=C/c1ccc([N+](=O)[O-])cc1)NCCSCc1ccco1 | -1.92% (inactive)
Cc1oc2cc([N+](=O)[O-])c(O)c([N+](=O)[O-])c2c1C(=O)c1ccc(Br)cc1 | 8.71% (inactive)
NC(=O)CCC(NS(=O)(=O)c1ccc(Cl)cc1)C(=O)NCc1ccccc1Cl (stereo not drawn) | 1.64% (inactive)
